This is an account of results in ChEMBL document CHEMBL3217593, “A Bivalent Ligand Targeting the Putative Mu Opioid Receptor and Chemokine Receptor CCR5 Heterodimers: Binding Affinity versus Functional Activities” (Medchemcomm, 2013).

Calls of active or inactive are those of the source. No cut-off for these calls is given here.

The target of series [1] is T1, C-C chemokine receptor type 5 (Homo sapiens, UniProt P51681). The series is described as follows: Antagonist activity at CCR5 in Gqi5 transfected human MOLT4 cells assessed as inhibition of RANTES-stimulated Ca2+ influx preincubated for 15 mins followed by […]. It is filed as functional, cell-based, MOLT-4. The essentials: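 CCR5-MOLT-4 cells transfected with chimeric […]. Inhibition of RANTES-stimulated Ca2+ flux was measured. IC50 is the mean ± S.E.M. of three independent experiments.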
Target sequence in this assay (P51681 whole entry): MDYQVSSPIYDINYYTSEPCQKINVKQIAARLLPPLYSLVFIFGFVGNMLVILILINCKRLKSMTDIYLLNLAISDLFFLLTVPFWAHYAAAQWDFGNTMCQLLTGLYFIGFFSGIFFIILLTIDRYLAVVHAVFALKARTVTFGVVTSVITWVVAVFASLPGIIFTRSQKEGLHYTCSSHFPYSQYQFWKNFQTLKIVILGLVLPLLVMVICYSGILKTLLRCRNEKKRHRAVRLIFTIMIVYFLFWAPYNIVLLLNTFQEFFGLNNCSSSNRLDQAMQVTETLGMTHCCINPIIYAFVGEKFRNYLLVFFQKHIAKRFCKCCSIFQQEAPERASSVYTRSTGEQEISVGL

Series [2] has as its target C-C chemokine receptor type 5 (Macaca mulatta, UniProt P61813). The series is described as follows: Displacement of [125I]-MIP-1alpha from CCR5 in rhesus monkey Chem-1 cell membranes after 120 mins by liquid scintillation counting analysis.
For series [3], the target named is CCR5/mu opioid receptor complex (Homo sapiens) (UniProt P51681+P35372). The following applies: 100 nM.
Series [4] in a line: Cytotoxicity against human astrocytes assessed as cell viability at 100 nM by AOPI staining-based fluorescence assay. The settings on record: astrocyte, 0.1 µM. The essentials: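 Astroglial cell viability after exposure at 100 nM, assessed by dual green/red fluorescence labeling with AOPI.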
Series [5] addresses T1, C-C chemokine receptor type 5. Description: Agonist activity at CCR5 in Gqi5 transfected human MOLT4 cells after 15 mins. It counts as cell-based. The settings on record: MOLT-4. The essentials:
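Ca2+ mobilization, agonist mode, in CCR5-MOLT-4 cells transfected with chimeric […]. Intracellular Ca2+ flux was read directly, with no agonist challenge.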
Target sequence in this assay (P51681 whole entry, looked up): as the sequence (P51681 whole entry) above

Series [6] deals with T2, Mu-type opioid receptor (Homo sapiens, UniProt P35372). Description: Agonist activity at human mu opioid receptor expressed in Gqi5 transfected CHO cells after 15 mins. It is filed as cell-based. The essentials:
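hMOR-expressing CHO cells transfected with chimeric […] were tested for direct Ca2+ mobilization (agonist mode).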

The species entered for series [7] is Homo sapiens. Description: Binding affinity to CCR5/MOR in human astrocytes assessed as inhibition of R5 HIV-1 SF162 infection by measuring Tat protein expression at 1.5 uM preincubated for 30 to 60 mins followed by viral infection measured after 18 hrs by luciferase reporter gene assay. It is filed as cell-based. The essentials:
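Human astrocytes infected with R5 HIV-1 SF162. Infectivity was read as relative Tat protein expression by luciferase-based assay at 18 h post-infection. Tested at 1.5 μM after an initial dose-response study. Values are from three independent experiments, compared against uninfected and infected controls.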

In series [8] the target is T2, Mu-type opioid receptor. The series is described as follows: Antagonist activity at human mu opioid receptor expressed in Gqi5 transfected CHO cells assessed as inhibition of DAMGO-stimulated Ca2+ influx preincubated for 15 mins followed by DAMGO challenge. It is filed as functional, cell-based. The essentials:
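hMOR-CHO cells transfected with chimeric […]. Inhibition of DAMGO-stimulated Ca2+ flux was measured. IC50 is the mean ± S.E.M. of three independent experiments.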

For series [9], the target named is T2, Mu-type opioid receptor. Description: Displacement of [3H]-naloxone from human mu opioid receptor expressed in CHO cells after 1 hr. It is filed as cell-based. The essentials:
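Competitive binding in hMOR-expressing CHO cells with [3H]naloxone as radioligand. Ki is the mean ± S.E.M. of three independent experiments.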

T2 sequence (P35372 whole entry): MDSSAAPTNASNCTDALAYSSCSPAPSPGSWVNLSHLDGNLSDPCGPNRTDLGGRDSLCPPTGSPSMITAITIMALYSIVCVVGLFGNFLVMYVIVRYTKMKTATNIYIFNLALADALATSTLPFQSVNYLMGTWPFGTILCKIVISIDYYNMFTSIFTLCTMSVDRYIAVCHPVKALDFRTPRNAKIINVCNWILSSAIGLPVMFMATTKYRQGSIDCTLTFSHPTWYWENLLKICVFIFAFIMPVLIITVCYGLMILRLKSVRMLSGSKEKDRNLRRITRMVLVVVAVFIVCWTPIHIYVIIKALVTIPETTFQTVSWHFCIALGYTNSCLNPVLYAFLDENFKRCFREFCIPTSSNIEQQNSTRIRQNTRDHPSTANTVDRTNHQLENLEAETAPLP
Chain of CCR5/mu opioid receptor complex (Homo sapiens) (P35372 whole entry, looked up): as the sequence (P35372 whole entry) above
Chain of CCR5/mu opioid receptor complex (Homo sapiens) (P51681 whole entry, looked up): as the sequence (P51681 whole entry) above

`Cc1nnc(C(C)C)n1C1CC2CCC(C1)N2CC[C@H](NC(=O)C1CCC(F)(F)CC1)c1ccc(NC(=O)OC(C)(C)C)cc1` (some centres undefined): the concentration for half-maximal inhibition (IC50) in [1] came to 1570 nM.
Take `CNC(=O)COCC(=O)NCCCCCCCNC(=O)COCC(=O)Nc1ccc([C@H](CCN2C3CCC2CC(n2c(C)nnc2C(C)C)C3)NC(=O)C2CCC(F)(F)CC2)cc1` (some centres undefined): in series [1], the 50% inhibitory concentration (IC50) stood at 622 nM. Further, the affinity in series [2] corresponds to a Ki of 151 nM.
For the molecule `Cc1nnc(C(C)C)n1C1CC2CCC(C1)N2CC[C@H](NC(=O)C1CCC(F)(F)CC1)c1ccc(N)cc1` (some centres undefined), the concentration for half-maximal inhibition (IC50) in series [1] came to 14.2 nM. In series [2], this molecule came in with a Ki of 15.3 nM.
Regarding `Cc1nnc(C(C)C)n1[C@H]1C[C@H]2CC[C@@H](C1)N2CC[C@H](NC(=O)C1CCC(F)(F)CC1)c1ccccc1`, the inhibition entry in series [3] is “Active”.
For `Cc1nnc(C(C)C)n1C1CC2CCC(C1)N2CC[C@H](NC(=O)C1CCC(F)(F)CC1)c1ccc(NC(=O)COCC(=O)NCCCCCCCNC(=O)COCC(=O)N[C@@H]2CC[C@@]3(O)[C@H]4Cc5ccc(O)c6c5[C@@]3(CCN4CC3CC3)[C@H]2O6)cc1` (some centres undefined), the Activity result in series [4] is listed as “Non-toxic”. Moreover, the result in [5] and in [6] was inactive.
Consider `O=C1CC[C@@]2(O)[C@H]3Cc4ccc(O)c5c4[C@@]2(CCN3CC2CC2)[C@H]1O5`, for which the inhibition result in series [7] is “inactive”.
For `CNC(=O)COCC(=O)Nc1ccc([C@H](CCN2C3CCC2CC(n2c(C)nnc2C(C)C)C3)NC(=O)C2CCC(F)(F)CC2)cc1` (some centres undefined), in series [1], the 50% inhibitory concentration (IC50) stood at 7910 nM.
Consider `CNC(=O)COCC(=O)NCCCCCCCNC(=O)COCC(=O)N[C@@H]1CC[C@@]2(O)[C@H]3Cc4ccc(O)c5c4[C@@]2(CCN3CC2CC2)[C@H]1O5`, for which the IC50 in [8] came out at 37.8 nM. In addition, the outcome in series [6] was inactive. Moreover, in series [9], the Ki stood at 9.2 nM.
